ChEMBL document CHEMBL1124216, “A novel class of potential central nervous system agents. 3-Phenyl-2-(1-piperazinyl)-5H-1-benzazepines” (1988)

Experiments:
Format in all cases: functional
Mus musculus [1] = experiment: Antitremorine activity(TRM) of mice after peroral administration of 100 mg/kg of compound; Moderate inhibition (51-71%); conditions: route oral
Mus musculus [2] = experiment: Antimaximal electroshock seizure (MES) activity in mice after peroral administration of 100 mg/kg of compound; 4/5; conditions: route oral
Mus musculus [3] = experiment: Antiexploratory activity (EXPL) of mice determined by an antimex activity meter, 100 mg/kg of dose was administered perorally; Potent inhibition; conditions: route oral
Mus musculus [4] = experiment: Antitreserpine activity(RES) of mice after peroral administration of 100 mg/kg of compound; Moderate inhibition (51-71%); conditions: route oral
Mus musculus [5] = experiment: Antiexploratory activity (EXPL) of mice determined by an antimex activity meter, 10 mg/kg of dose was administered perorally; No inhibition; conditions: route oral
Mus musculus [6] = experiment: Antimaximal electroshock seizure (MES) activity in mice after peroral administration of 10 mg/kg of compound; 0/5; conditions: route oral
Mus musculus [7] = experiment: Antireserpine activity (RES) of mice after peroral administration of 100 mg/kg of compound; No inhibition; conditions: route oral
Mus musculus [8] = experiment: Antitremorine activity(TRM) of mice after peroral administration of 10 mg/kg of compound; No inhibition; conditions: route oral
Mus musculus [9] = experiment: Antiexploratory activity (EXPL) of mice determined by an antimex activity meter,100 mg/kg of dose was administered perorally; No inhibition
Mus musculus [10] = experiment: Antipentylene tetrazole activity was determined in mice when administered perorally; conditions: po
Method in brief: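 Groups of five male Std-ddY mice received compound orally in 0.5% tragacanth, then pentylenetetrazole 175 mg/kg ip. Blockade of the tonic extensor component scored as anticonvulsant. ED50 was the dose protecting 50% of animals (Litchfield-Wilcoxon).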

Mus musculus [11] = experiment: Antitremorine activity(TRM) of mice after peroral administration of 100 mg/kg of compound; conditions: route oral
Mus musculus [12] = experiment: Antimaximal electroshock seizure activity was determined in mice when administered perorally; conditions: po
Mus musculus [13] = experiment: Antimaximal electroshock seizure (MES) activity in mice after peroral administration of 100 mg/kg of compound; 5/5; conditions: route oral
Mus musculus [14] = experiment: Antiexploratory activity (EXPL) of mice determined by an antimex activity meter,100 mg/kg of dose was administered perorally

Row | Compound | inhibition in vivo at 100 mg/kg (Mus musculus [1]) [%] | Activity (Mus musculus [2]) | inhibition in vivo at 100 mg/kg (Mus musculus [3]) [%] | inhibition in vivo at 100 mg/kg (Mus musculus [4]) [%] | inhibition in vivo at 10 mg/kg (Mus musculus [5]) [%] | Activity (Mus musculus [6]) | inhibition in vivo at 100 mg/kg (Mus musculus [7]) [%] | inhibition in vivo at 10 mg/kg (Mus musculus [8]) [%] | Inhibition (Mus musculus [9]) [%] | ED50 (Mus musculus [10]) [mg/kg] | inhibition in vivo at 100 mg/kg (Mus musculus [11]) [%] | ED50 (Mus musculus [12]) [mg/kg] | Activity (Mus musculus [13]) | Inhibition (Mus musculus [14]) [%]
1 | COc1ccc2c(c1)CC=C(c1ccccc1)C(N1CCN(C)CC1)=N2.Cl.Cl | 51 | 4 | > 71 | 51 | < 30 | 0 | – | – | – | – | – | – | – | –
2 | CCN1CCN(C2=Nc3ccc(C)cc3CC=C2c2ccccc2)CC1.Cl.Cl | – | 4 | – | – | – | 0 | < 30 | < 30 | <30 | 32.3 | > 71 | 70.2 | – | –
3 | CCc1ccc2c(c1)CC=C(c1ccccc1)C(N1CCN(CCO)CC1)=N2.Cl.Cl | 51 | – | – | – | – | 0 | < 30 | – | – | – | – | – | 5 | <30
